Test results: ChEMBL document CHEMBL1122032, “Dopaminergic activity of substituted 6-chloro-1-phenyl-2,3,4,5-tetrahydro-1H-3-benzazepines” (J Med Chem, 1982)
Activity calls are given as the source filed them. The rule behind the calls is not given here.

Columns and labels:
Canis familiaris [1] = organism: Canis familiaris; assay: Renal blood flow was measured in dogs; Highly significant activity; format: functional, organism-based; settings: Canis lupus familiaris; Kidney
Canis familiaris [2] = organism: Canis familiaris; assay: Renal vascular resistance was calculated as the ratio of the mean arterial blood pressure / mean renal blood flow; Highly significant activity; format: functional, organism-based; settings: Canis lupus familiaris
Canis familiaris [3] = assay: Compound was evaluated for determining renal vascular resistance(iv) in dogs; format: functional, Canis lupus familiaris
Summary of the method: (§1)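 Secondary renal screen in anesthetized dogs: cumulative dose-response by infusing drug at progressively increasing rates, 5 min per dose level. RVR ED15 is the average minimum cumulative dose lowering RVR by 15%; maximum effect is the average maximum % fall in RVR. Selectivity ratios are separations between RVR ED15 and doses giving 30% change in iliac vascular resistance, 20% in MABP, 20% in HR.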

Canis familiaris [4] = organism: Canis familiaris; assay: Compound was evaluated for average maximum percent decrease in renal vascular resistance in dogs; format: functional, Canis lupus familiaris; summary of the method: as §1
[5] = Selectivity ratio of compound as ED15 relative to heart rate(HR) ED20; format: functional; summary of the method: as §1
[6] = Selectivity ratio of compound as ratio of ED15 relative to mean arterial blood pressure(MABP) ED20; format: functional; summary of the method: as §1
[7] = Selectivity ratio of Compound as ratio of ED15 relative to iliac vascular resistance(IVR) ED30; format: functional; summary of the method: as §1
Rattus norvegicus [8] = organism: Rattus norvegicus; assay: Adenylase cyclase activity in rat striatal membranes at the concentration of 10e-5; format: functional; settings: Striatum, Membrane
Rattus norvegicus [9] = organism: Rattus norvegicus; assay: Adenylase cyclase activity in rat striatal membranes at the concentration of 10e-6; format: functional; settings: Striatum, Membrane
Rattus norvegicus [10] = assay: Central dopaminergic activity against contralateral rotation(1000) in lesioned rats at the dose of 5.8(po) in 2 h; I=Inactive; format: functional, organism-based
Summary of the method: (§2)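 Oral dosing in rats with substantia nigra lesions, scoring contralateral rotations. RD1000 is the minimum dose producing 1000 turns in 2 h.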

Rattus norvegicus [11] = assay: Central dopaminergic activity for minimum concentration which produced 500 rotations(ip) in 2 h; format: functional
Summary of the method: (§3)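 Rats with substantia nigra lesions scored for contralateral rotation after intraperitoneal dosing (routine), oral dosing for selected compounds, or intracaudal administration for intrinsic activity. RD500 and RD1000 are the minimum doses giving 500 and 1000 turns, respectively, in 2 h.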

Canis familiaris [12] = organism: Canis familiaris; assay: Renal blood flow was measured in dogs; Significant activity; format: functional, organism-based; settings: Canis lupus familiaris; Kidney
Canis familiaris [13] = organism: Canis familiaris; assay: Renal vascular resistance was calculated as the ratio of the mean arterial blood pressure / mean renal blood flow; I=Inactive; format: functional, organism-based; settings: Canis lupus familiaris
Rattus norvegicus [14] = assay: Central dopaminergic activity for minimum concentration which produced 500 rotations at the dose of 10 mg/kg (i.p.) in 2 h; I=Inactive; format: functional, organism-based; parameters: dose 10 mg/kg; summary of the method: as §3
Canis familiaris [15] = organism: Canis familiaris; assay: Renal vascular resistance was calculated as the ratio of the mean arterial blood pressure / mean renal blood flow; Significant activity; format: functional, organism-based; settings: Canis lupus familiaris
Canis familiaris [16] = organism: Canis familiaris; assay: Renal blood flow was measured in dogs; I=Inactive; format: functional, organism-based; settings: Canis lupus familiaris; Kidney
Rattus norvegicus [17] = assay: Central dopaminergic activity against contralateral rotation(1000) in lesioned rats(po) in 2 h; format: functional; summary of the method: as §2
Rattus norvegicus [18] = organism: Rattus norvegicus; assay: Adenylase cyclase activity in rat striatal membranes; format: functional, organism-based, Membrane; settings: Striatum
Rattus norvegicus [19] = organism: Rattus norvegicus; assay: Adenylase cyclase activity in rat striatal membranes at the concentration of 10e-7; format: functional; settings: Striatum, Membrane
Rattus norvegicus [20] = assay: Central dopaminergic activity against contralateral rotation(1000) in lesioned rats(po) in 2 hr at 10 mg/kg; I=Inactive; format: functional, organism-based; parameters: dose 10 mg/kg; summary of the method: as §2
Rattus norvegicus [21] = assay: Central dopaminergic activity for minimum concentration which produced 500 rotations at the dose of 10 mg/kg (i.p.) in 2 h; format: functional; settings: route intraperitoneal; summary of the method: as §3
Rattus norvegicus [22] = assay: Central dopaminergic activity for minimum concentration which produced 500 rotations at the dose of 2.0 mg/kg (i.p.) in 2 h; I=Inactive; format: functional, organism-based; parameters: dose 2 mg/kg; summary of the method: as §3
Rattus norvegicus [23] = assay: Central dopaminergic activity for minimum concentration which produced 500 rotations at the dose of 2 mg/kg (i.p.) in 2 h; I=Inactive; format: functional, organism-based; parameters: dose 2 mg/kg; summary of the method: as §3

| Structure (SMILES) | RBF (Canis familiaris [1]) | RVR (Canis familiaris [2]) | RVR ED15 (Canis familiaris [3]) [mg/kg] | Decrease RVR (Canis familiaris [4]) [%] | Ratio [5] | Ratio [6] | Ratio [7] | DA response (Rattus norvegicus [8]) [%] | RD500 (Rattus norvegicus [11]) [mg/kg] | RVR (Canis familiaris [13]) | other results |
| --- | --- | --- | --- | --- | --- | --- | --- | --- | --- | --- | --- |
| NCCc1ccc(O)c(O)c1 [DOPAMINE] | Active | Active | 0.0027 | 36 | 141 | 113 | 56 |  |  |  |  |
| Br.Oc1cc2c(c(Cl)c1O)CCNCC2c1cccc(C(F)(F)F)c1 (stereo not given) | Highly significant activity | Significant activity | 0.008 | 44 | 75 | >6072 | 10 | 64 | 0.71 |  | DA response (Rattus norvegicus [9]): 59%; RD1000 (Rattus norvegicus [10]): inactive |
| Br.Oc1ccc(C2CNCCc3c2cc(O)c(O)c3Cl)cc1Cl (stereo not given) |  |  | 0.099 | 56 | 0 | -3 | -1 |  |  | inactive | RBF (Canis familiaris [12]): Significant activity; RD500 (Rattus norvegicus [14]): inactive |
| Br.Oc1cc2c(c(Cl)c1O)CCNCC2c1cc(Cl)c(O)c(Cl)c1 (stereo not given) |  |  | 0.165 | 18 | >37 | >37 | > 37 |  |  |  | RBF (Canis familiaris [12]): Significant activity; RVR (Canis familiaris [15]): Significant activity; RD500 (Rattus norvegicus [14]): inactive |
| Br.Cc1cccc(C2CN(C)CCc3c2cc(O)c(O)c3Cl)c1 (stereo not given) |  |  |  |  |  |  |  | 14 | 0.041 | inactive | RBF (Canis familiaris [16]): inactive; DA response (Rattus norvegicus [9]): 15%; RD1000 (Rattus norvegicus [17]): 2 mg/kg |
| Br.Oc1cccc(C2CNCCc3c2cc(O)c(O)c3Cl)c1 (stereo not given) |  |  | 0.00035 | 49 | 1029 | >6072 | 34 |  |  |  | RBF (Canis familiaris [12]): Significant activity; RVR (Canis familiaris [15]): Significant activity; EC50 (Rattus norvegicus [18]): 45 nM; RD500 (Rattus norvegicus [14]): inactive |
| Br.Cc1cccc(C2CNCCc3c2cc(O)c(O)c3Cl)c1 (stereo not given) | Highly significant activity | Significant activity | 0.015 | 56 | 7 | >6072 | 1 | 94 | 0.47 |  | DA response (Rattus norvegicus [19]): 76% |
| Br.Oc1cc2c(c(Cl)c1O)CCNCC2c1ccc(Cl)cc1 (stereo not given) |  |  |  |  |  |  |  | 68 | 3.4 | inactive | RBF (Canis familiaris [16]): inactive; DA response (Rattus norvegicus [9]): 52% |
| C=CCN1CCc2c(cc(OC(C)=O)c(OC(C)=O)c2Cl)C(c2ccccc2)C1.Cl (stereo not given) |  |  |  |  |  |  |  |  | 0.03 |  | RD1000 (Rattus norvegicus [20]): inactive |
| Br.Cc1ccccc1C1CNCCc2c1cc(O)c(O)c2Cl (stereo not given) |  |  |  |  |  |  |  | 55 |  | inactive | RBF (Canis familiaris [16]): inactive; DA response (Rattus norvegicus [9]): 30%; Contralateral turns in 2 h (Rattus norvegicus [21]): 663 turns/2 h |
| COc1ccc(CN2CCc3c(cc(O)c(O)c3Cl)C(c3ccccc3)C2)cc1 (stereo not given) | Highly significant activity | Significant activity |  |  |  |  |  |  |  |  | RD500 (Rattus norvegicus [14]): inactive |
| Cc1cccc(C2CN(Cc3ccco3)CCc3c2cc(O)c(O)c3Cl)c1 (stereo not given) |  |  |  |  |  |  |  |  |  | inactive | RBF (Canis familiaris [16]): inactive; RD500 (Rattus norvegicus [22]): inactive |
| CC(=O)Oc1cc2c(c(Cl)c1OC(C)=O)CCNCC2c1ccccc1 (stereo not given) | Highly significant activity | Significant activity |  |  |  |  |  |  |  |  |  |
| CCCN1CCc2c(cc(O)c(O)c2Cl)C(c2ccccc2)C1 (stereo not given) |  |  |  |  |  |  |  |  |  | inactive | RBF (Canis familiaris [12]): Significant activity; RD500 (Rattus norvegicus [23]): inactive |
| Br.C=CCN1CCc2c(cc(O)c(O)c2Cl)C(c2ccccc2)C1 (stereo not given) | Active | Active |  |  |  |  |  |  | 0.03 |  |  |
